We go through 11 molecules from ChEMBL document CHEMBL1159323, “Lignanamides and nonalkaloidal components of Hyoscyamus niger seeds” (J Nat Prod, 2002).

Some results are limits rather than exact numbers.

As usually defined, the IC50 is the concentration at which inhibition is half-maximal.

The test system of the assay is LNCaP. As to the kind of experiment: Cytotoxicity against human LNCAP cells after 48 hrs by MTT assay. The format is functional, cell-based. Put shortly: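 LNCaP cells (ATCC CRL1740) grown in RPMI with 10% FBS, streptomycin and penicillin at 37 °C, 5% CO2. Seeded 2 × 10^5 cells/well and exposed to a range of compound concentrations for 48 h at 37 °C. MTT was then added for 4 h at 37 °C. Formazan was dissolved in DMSO and absorbance read at 540 nm. IC50 derived; run in triplicate.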
In the case of `COc1cc(/C=C/C(=O)OCCCCCCCCCCCCCCCCCCCCCCCCOC(=O)/C=C/c2ccc(O)c(OC)c2)ccc1O`, the half-inhibitory concentration (IC50) was > 100 µM.

Regarding `CCCCC/C=C\C/C=C\CCCCCCCC(=O)OC(CO)COC(=O)CCCCCCC/C=C/C/C=C/CCCCC` (stereo unspecified), the IC50 is > 100 µM.

With `CCCCC/C=C\C/C=C\CCCCCCCC(=O)OCC(O)COC(=O)CCCCCCCCCCCCCCCCCC` (stereo unspecified), the IC50 is > 100 µM.

As for `CCCCC/C=C\C/C=C\CCCCCCCC(=O)OCC(O)CO` (stereo unspecified), the IC50 was > 100 µM.

As to `CCCCC/C=C\C/C=C/CCCCCCCC(=O)OCC(O)COC(=O)CCCCCCC/C=C\CCCCCCCC` (stereo unspecified), the half-inhibitory concentration (IC50) was > 100 µM.

With `COc1cc([C@@H]2c3cc(O)c(OC)cc3C=C(C(=O)NCCc3ccc(O)cc3)[C@H]2C(=O)NCCc2ccc(O)cc2)ccc1O` [CANNABISIN D], the midpoint of inhibition, the IC50, lay at 81 µM.

Regarding `COc1cc(/C=C(C(=O)NCCc2ccc(O)cc2)\C(=C/c2ccc(O)c(OC)c2)C(=O)NCCc2ccc(O)cc2)ccc1O` [CANNABISIN G], the IC50 was 76 µM.

Consider `CCCCCCCCCCCCCCCCCC(=O)OCC(O)CO` (stereo unspecified) [GLYCERYL MONOSTEARATE], for which the IC50 is > 100 µM.

On to `COc1cc([C@@H]2Oc3c(OC)cc(/C=C/C(=O)NCCc4ccc(O)cc4)cc3[C@H]2C(=O)NCCc2ccc(O)cc2)ccc1O` [GROSSAMIDE], for which the concentration for half-maximal inhibition (IC50) was 33 µM. This lies in the double-digit micromolar range.

For `COc1cc(/C=C(C(=O)NCCc2ccc(O)cc2)/C(=C/c2ccc(O)c(OC)c2)C(=O)NCCc2ccc(O)cc2)ccc1O` [HYOSCYAMIDE], the 50% inhibitory concentration (IC50) was > 100 µM.

`COc1cc(/C=C/C(=O)NCCc2ccc(O)cc2)ccc1O` [N-TRANS-FERULOYL TYRAMINE]: the IC50 was > 100 µM.
